Measured values reported in ChEMBL document CHEMBL5058577, “EUbOPEN Chemogenomics Library 2 (Multiplex)” (2022).

System: HEK-293T
Assay: Multiplex assay against HEK293T
Format: toxicity, cell-based
Conditions: human
Method in brief: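 Live cells were stained at seeding with Hoechst33342, BioTracker Green Microtubule Cytoskeleton Dye, MitoTracker Red and Annexin V Alexa Fluor 680. Following compound addition, they were imaged on a CQ1 microscope at 37°C and 5% CO2 and gated by CellPathfinder machine learning into Hoechst high-intensity objects or normal cells, with normal cells split into healthy, pyknosed or fragmented nuclei and pyknosed cells into mitotic or apoptotic. Tubulin, mitochondrial-mass and membrane-permeability phenotypes are per cents of healthy-nucleus cells.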

[1] = 12 h, 1 µM, compound concentration 1 uM, replicate 1
[2] = 12 h, 1 µM, compound concentration 1 uM, replicate 2
[3] = 12 h, 10 µM, compound concentration 10 uM, replicate 1
[4] = 12 h, 10 µM, compound concentration 10 uM, replicate 2
[5] = 24 h, 1 µM, compound concentration 1 uM, replicate 1
[6] = 24 h, 1 µM, compound concentration 1 uM, replicate 2
[7] = 24 h, 10 µM, compound concentration 10 uM, replicate 1
[8] = 24 h, 10 µM, compound concentration 10 uM, replicate 2
[9] = 48 h, 1 µM, compound concentration 1 uM, replicate 1
[10] = 48 h, 1 µM, compound concentration 1 uM, replicate 2
[11] = 48 h, 10 µM, compound concentration 10 uM, replicate 1
[12] = 48 h, 10 µM, compound concentration 10 uM, replicate 2

## CCn1c(-c2nc3cc(C(=O)N4CCCC(N)C4)ccc3n2C)cc2ccccc21.Cl (configuration not stated)
[1]
  Population Apoptotic (%): 54%
  Population Fragmented Nuclei (%): 9%
  Population Healthy Nuclei (%): 77%
  Population Hoechst High Intensity Objects (%): 7%
  Population Membrane Permeable-Phenotype (%): 0%
  Population Mitochondria Different-Phenotype (%): 52%
  Population Mitotic Cells (%): 45%
  Population Normal (%): 92%
  Population Pyknosed Nuclei (%): 13%
  Population Tubulin-Different-Phenotype (%): 33%
  Total Cell Count: 351
[2]
  Population Apoptotic (%): 47%
  Population Fragmented Nuclei (%): 5%
  Population Healthy Nuclei (%): 81%
  Population Hoechst High Intensity Objects (%): 6%
  Population Mitochondria Different-Phenotype (%): 69%
  Population Mitotic Cells (%): 52%
  Population Normal (%): 93%
  Population Tubulin-Different-Phenotype (%): 20%
  Total Cell Count: 312
[3]
  Population Apoptotic (%): 53%
  Population Fragmented Nuclei (%): 8%
  Population Healthy Nuclei (%): 74%
  Population Hoechst High Intensity Objects (%): 11%
  Population Membrane Permeable-Phenotype (%): 0%
  Population Mitochondria Different-Phenotype (%): 85%
  Population Mitotic Cells (%): 46%
  Population Normal (%): 88%
  Population Pyknosed Nuclei (%): 17%
  Population Tubulin-Different-Phenotype (%): 75%
  Total Cell Count: 406
[4]
  Population Fragmented Nuclei (%): 6%
  Population Healthy Nuclei (%): 78%
  Population Hoechst High Intensity Objects (%): 8%
  Population Normal (%): 91%
  Population Pyknosed Nuclei (%): 15%
  Population Tubulin-Different-Phenotype (%): 64%
  Total Cell Count: 398
[5]
  Population Apoptotic (%): 35%
  Population Fragmented Nuclei (%): 9%
  Population Healthy Nuclei (%): 80%
  Population Hoechst High Intensity Objects (%): 6%
  Population Membrane Permeable-Phenotype (%): 0%
  Population Mitochondria Different-Phenotype (%): 37%
  Population Mitotic Cells (%): 64%
  Population Normal (%): 93%
  Population Pyknosed Nuclei (%): 10%
  Population Tubulin-Different-Phenotype (%): 22%
  Total Cell Count: 459
[6]
  Population Apoptotic (%): 39%
  Population Healthy Nuclei (%): 79%
  Population Hoechst High Intensity Objects (%): 4%
  Population Mitochondria Different-Phenotype (%): 49%
  Population Mitotic Cells (%): 60%
  Population Normal (%): 95%
  Population Pyknosed Nuclei (%): 11%
  Population Tubulin-Different-Phenotype (%): 14%
  Total Cell Count: 383
[7]
  Population Apoptotic (%): 51%
  Population Fragmented Nuclei (%): 11%
  Population Healthy Nuclei (%): 70%
  Population Hoechst High Intensity Objects (%): 12%
  Population Membrane Permeable-Phenotype (%): 1%
  Population Mitochondria Different-Phenotype (%): 72%
  Population Mitotic Cells (%): 48%
  Population Normal (%): 87%
  Population Pyknosed Nuclei (%): 18%
  Population Tubulin-Different-Phenotype (%): 64%
  Total Cell Count: 449
[8]
  Population Apoptotic (%): 40%
  Population Fragmented Nuclei (%): 8%
  Population Healthy Nuclei (%): 78%
  Population Hoechst High Intensity Objects (%): 9%
  Population Membrane Permeable-Phenotype (%): 0%
  Population Mitochondria Different-Phenotype (%): 83%
  Population Mitotic Cells (%): 59%
  Population Normal (%): 90%
  Population Pyknosed Nuclei (%): 13%
  Population Tubulin-Different-Phenotype (%): 58%
  Total Cell Count: 471
[9]
  Population Apoptotic (%): 20%
  Population Fragmented Nuclei (%): 12%
  Population Healthy Nuclei (%): 79%
  Population Hoechst High Intensity Objects (%): 5%
  Population Membrane Permeable-Phenotype (%): 1%
  Population Mitochondria Different-Phenotype (%): 28%
  Population Mitotic Cells (%): 79%
  Population Normal (%): 94%
  Population Pyknosed Nuclei (%): 8%
  Population Tubulin-Different-Phenotype (%): 17%
  Total Cell Count: 771
[10]
  Population Apoptotic (%): 14%
  Population Fragmented Nuclei (%): 13%
  Population Healthy Nuclei (%): 81%
  Population Hoechst High Intensity Objects (%): 4%
  Population Membrane Permeable-Phenotype (%): 0%
  Population Mitochondria Different-Phenotype (%): 30%
  Population Mitotic Cells (%): 85%
  Population Normal (%): 95%
  Population Pyknosed Nuclei (%): 5%
  Population Tubulin-Different-Phenotype (%): 11%
  Total Cell Count: 640
[11]
  Population Apoptotic (%): 50%
  Population Fragmented Nuclei (%): 14%
  Population Healthy Nuclei (%): 73%
  Population Hoechst High Intensity Objects (%): 15%
  Population Membrane Permeable-Phenotype (%): 0%
  Population Mitochondria Different-Phenotype (%): 65%
  Population Mitotic Cells (%): 49%
  Population Normal (%): 84%
  Population Pyknosed Nuclei (%): 12%
  Population Tubulin-Different-Phenotype (%): 63%
  Total Cell Count: 605
[12]
  Population Apoptotic (%): 52%
  Population Fragmented Nuclei (%): 10%
  Population Healthy Nuclei (%): 79%
  Population Hoechst High Intensity Objects (%): 8%
  Population Mitochondria Different-Phenotype (%): 71%
  Population Mitotic Cells (%): 47%
  Population Normal (%): 91%
  Population Pyknosed Nuclei (%): 9%
  Total Cell Count: 613
